# Reference: PMC3428507 (Journal of molecular biology, 2012)
# Assays:
# Pf1 PHD1 [1] = target: T1, Pf1 PHD1 (Homo sapiens, UniProt Q96QT6); assay: Pulldown of GST-Pf1 PHD1 with biotinylated histone H3 peptides; format: binding; settings: GST-Pf1 PHD1 (residues 53–103); wash 50 mM Tris pH 7.5, 150 mM NaCl, 0.05% NP-40; SDS-PAGE, Coomassie
# Method in brief: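 GST-Pf1 PHD1 (53–103) and GST-Pf1 PHD2 (268–319) came from E. coli and were eluted from glutathione resin with glutathione. They were incubated with an array of biotinylated histone H3 peptides on avidin beads. Washes also held 0.3 mg/ml BSA and 1 mM DTT. Bound protein was resolved by SDS-PAGE.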
# Pf1 PHD1 [2] = target: T1, Pf1 PHD1; format: binding; settings: even at molar concentrations; unpublished data
# Pf1 PHD2 = assay: NMR titration of Pf1 PHD2 with small molecule mimics of histone modifications; format: binding, human; settings: unpublished data
# MRG15 CD = MRG15 CD (Homo sapiens, UniProt Q9UBU8); assay: NMR titration of 15N-labeled MRG15 CD with methyllysine peptides/ligands; format: binding
# Chain of MRG15 CD (Q9UBU8 1-90 isoform Q9UBU8-2): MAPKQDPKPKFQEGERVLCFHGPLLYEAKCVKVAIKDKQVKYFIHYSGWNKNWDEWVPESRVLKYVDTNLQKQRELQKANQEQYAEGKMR
# [3] = system: Pf1 PHD1/MBD (residues 48–241); assay: NMR of 15N-labeled Pf1 PHD1/MBD with MRG15 proteins; format: binding, human; settings: equimolar; 20 mM Tris pH 7.5, 50 mM NaCl, 10 μM ZnSO4, 15 mM DTT, 0.2% NaN3, 25 °C
# T1 sequence (Q96QT6 48-116): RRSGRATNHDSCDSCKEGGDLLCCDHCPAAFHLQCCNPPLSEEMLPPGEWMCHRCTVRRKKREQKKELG
Compound,binding to Pf1 PHD1 in pulldown (Pf1 PHD1 [1]),interaction with Pf1 PHD2 in NMR titrations (Pf1 PHD2),other results
18–37: biotinylated H3 peptide spanning residues 18–37,failed to do so,–,–
CC(=O)NCCCC[C@H](N)C(=O)O [acetyllysine],–,lack of any interaction,interaction with Pf1 PHD1 in NMR titrations (Pf1 PHD1 [2]): neither trimethyllysine nor acetyllysine interacted with Pf1 PHD1
N[C@@H](COP(=O)(O)O)C(=O)O [phosphoserine],–,lack of any interaction,–
C[C@@H](OP(=O)(O)O)[C@H](N)C(=O)O [phosphothreonine],–,lack of any interaction,–
C[N+](C)(C)CCCC[C@H](N)C(=O)O [trimethyllysine],–,lack of any interaction,"Kd (MRG15 CD): 11 ± 3.3 mM; perturbations in the MRG15 CD NMR spectrum (MRG15 CD; pH 7.5, 25 °C): induced a similar pattern of perturbations in the NMR spectrum of MRG15 CD as the aforementioned peptides; interaction with Pf1 PHD1 in NMR titrations (Pf1 PHD1 [2]): neither trimethyllysine nor acetyllysine interacted with Pf1 PHD1"
H3 peptide spanning residues 1–20: unmodified biotinylated histone H3 peptide spanning residues 1–20,bound to Pf1 PHD1,–,–
H3 peptides spanning residues 27–46: biotinylated H3 peptide spanning residues 27–46,failed to do so,–,–
MRG15 MRG: MRG domain of MRG15 (residues 155–323),–,–,effect on 15N-Pf1 PHD1/MBD spectrum [3]: disappearance of resonances corresponding to the PHD1 domain
dimethylarginine,–,lack of any interaction,–
